From publication PMC10269403 (Journal of medicinal chemistry, 2023)
Values joined by “and” are separate entries in the source; they are usually repeats but may differ in a detail not shown here. Identical values can stand only once. “Also recorded” adds a separate entry of the source. Like-named read-outs stand apart in the source and are kept apart here. Each block holds one compound with its values, some of them ahead of it.

Columns and labels:
HIV-1 IIIB virus = experiment: Inhibition of wild-type HIV-1; type: cell-based
[1] = system: HIV-1 IIIB (A17 variant) virus; experiment: microbe, parasite or virus in culture; type: cell-based; details: for EC50: Human immunodeficiency virus 1, IIIB, TZM-bl
Y181C HIV mutant = experiment: Inhibition of NNRTI-resistant Y181C mutant in TZM-bl cells; type: cell-based, HIV-1; details: 0.05–500 nM
L100I/K103N HIV mutant = experiment: Inhibition of NNRTI-resistant L100I/K103N mutant in TZM-bl cells; type: cell-based, HIV-1; details: 0.05–500 nM
K103N HIV mutant = experiment: Inhibition of NNRTI-resistant K103N mutant in TZM-bl cells; type: cell-based, HIV-1; details: 0.05–500 nM
[2] = target: HIV reverse transcriptase (Human immunodeficiency virus type 1 group M subtype B, UniProt P03366); experiment: HIV RT inhibition, fluorescent EnzChek/PicoGreen assay; type: biochemical, HIV-1
Solubility = type: physicochemical
[3] = Metabolic stability in mouse liver microsomes; type: in vitro ADME
[4] = Metabolic stability in human liver microsomes; type: in vitro ADME
Protein binding = type: in vitro ADME
Caco-2 cells = experiment: Efflux in Caco-2 cells; type: in vitro ADME
primary mouse neurons [5] = experiment: Neuronal toxicity by MAP-2 staining in primary mouse neurons; type: cell-based; details: for TC50 (µM) Relative MAP-2 Area / TC50 (µM) Relative MAP-2 intensity: 48 hr, 0.1 to 10,000 nM, ±SD; for estimated TC10: primary neurons, discussion
Balb/C male mice = experiment: In vivo acute toxicity study; details: 2000 mg/kg single oral dose, 14 days
Balb/C mice = experiment: In vivo subacute toxicity study; details: 30 days
[6] = Single-dose pharmacokinetics in mice; details: mouse
primary mouse neurons [7] = experiment: Calcium imaging in primary mouse neuron cultures; type: cell-based; details: 1 µM
Outline: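 Primary mouse cortex/hippocampus cultures were seeded at 20,000 cells/cm2 on poly-D-lysine coverslips in Neurobasal Plus/B27 Plus/Glutamax (>95% neurons by day 4). At 14–18 days in vitro, neurons were loaded with Fluo-4 AM (2 µM) in aCSF (NaCl 137, KCl 5.0, CaCl2 2.3, MgCl2 1.3, glucose 20 mM). Average spikes were scored in acute and delayed phases plus a summation average, versus matched controls. Statistics: Brown-Forsythe/Welch ANOVA with Dunnett's T3.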

HIV = details: cited from earlier work
hERG = hERG (Homo sapiens, UniProt Q12809); details: cited from earlier work
Sequence of hERG (Q12809 whole entry): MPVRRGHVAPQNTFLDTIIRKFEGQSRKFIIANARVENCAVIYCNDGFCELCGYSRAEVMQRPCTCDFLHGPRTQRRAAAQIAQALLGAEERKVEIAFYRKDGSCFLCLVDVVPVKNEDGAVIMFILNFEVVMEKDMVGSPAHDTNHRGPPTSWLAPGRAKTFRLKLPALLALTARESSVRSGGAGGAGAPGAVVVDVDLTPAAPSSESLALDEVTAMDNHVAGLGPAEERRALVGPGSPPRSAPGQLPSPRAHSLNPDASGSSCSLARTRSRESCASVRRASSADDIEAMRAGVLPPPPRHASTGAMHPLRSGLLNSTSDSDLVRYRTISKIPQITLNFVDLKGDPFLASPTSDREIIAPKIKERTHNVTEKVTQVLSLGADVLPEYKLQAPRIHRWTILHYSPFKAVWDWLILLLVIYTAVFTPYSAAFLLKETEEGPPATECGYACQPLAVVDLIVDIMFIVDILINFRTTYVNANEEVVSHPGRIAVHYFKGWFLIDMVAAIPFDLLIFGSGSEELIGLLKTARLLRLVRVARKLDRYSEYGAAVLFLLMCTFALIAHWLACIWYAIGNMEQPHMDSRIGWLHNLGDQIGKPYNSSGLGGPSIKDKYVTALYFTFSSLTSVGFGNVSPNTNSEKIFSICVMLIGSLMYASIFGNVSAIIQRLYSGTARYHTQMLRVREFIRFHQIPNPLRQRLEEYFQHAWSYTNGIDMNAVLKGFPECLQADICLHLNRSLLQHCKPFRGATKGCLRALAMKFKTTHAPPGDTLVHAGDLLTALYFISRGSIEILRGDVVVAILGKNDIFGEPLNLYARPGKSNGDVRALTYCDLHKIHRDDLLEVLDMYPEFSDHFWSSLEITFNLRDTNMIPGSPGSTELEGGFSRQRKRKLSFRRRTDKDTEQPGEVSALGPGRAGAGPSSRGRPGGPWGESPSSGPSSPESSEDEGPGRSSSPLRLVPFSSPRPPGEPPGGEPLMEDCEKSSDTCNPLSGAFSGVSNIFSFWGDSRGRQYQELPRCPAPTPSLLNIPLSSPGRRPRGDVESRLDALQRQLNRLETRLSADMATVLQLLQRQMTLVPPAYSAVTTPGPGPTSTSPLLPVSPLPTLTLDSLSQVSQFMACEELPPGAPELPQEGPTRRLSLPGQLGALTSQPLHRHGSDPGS

[8] = cited from earlier work
HIV-RT = details: substituted pyridinones; cited from earlier work
TZM-bl cells = experiment: Cytotoxicity in TZM-bl cells; type: cell-based
[9] = Cytotoxicity in TZM-bl cells; type: cell-based; details: human
[10] = Human immunodeficiency virus 1, IIIB, TZM-bl, read-out: WT EC50 (nM)

Compound: N#C/C=C/c1ccc2c(S(=O)(=O)n3nc(Nc4ccc(C#N)c(Cl)c4)nc3N)cccc2c1 [compound 12126065, 4-[[5-amino-1-[[6-[(E)-2-cyanovinyl]-1-naphthyl]sulfonyl]-1,2,4-triazol-3-yl]amino]-2-chloro-benzonitrile]
EC50 (HIV-1 IIIB virus; Human immunodeficiency virus 1, IIIB, TZM, read-out: EC50 against wild-type HIV-1 in TZM cells): 0.24 nM | EC50 (HIV-1 IIIB virus; Human immunodeficiency virus 1, IIIB, TZM-bl, read-out: EC50 (TZM, WT)): 0.263 nM | EC50 (HIV-1 IIIB virus; [10]): 0.47 ± 0.05 nM | EC90 (HIV-1 IIIB virus; Human immunodeficiency virus 1, IIIB, TZM-bl, read-out: estimated EC90): 0.019 µM | EC50 ([1]; read-out: A17 EC50 (nM)): 3.4 ± 1.1 nM | EC50 ([1]; read-out: EC50 against K103N/Y181C double mutant): 1.33 ± 0.16 nM | activity against Y181C mutant (in words) (Y181C HIV mutant): retained activity | activity against L100I/K103N mutant (in words) (L100I/K103N HIV mutant): not drastically mitigated; also recorded: retained activity | activity against K103N mutant (in words) (K103N HIV mutant): retained activity | EC50 [2]: 0.23 ± 0.07 µM | solubility (in words) (Solubility): poor | metabolic stability (in words) [3]: good | metabolic stability (in words) [4]: good | protein binding (in words) (Protein binding): high | efflux in Caco-2 cells (in words) (Caco-2 cells): no indication of efflux | TC50 (µM) Relative MAP-2 Area (primary mouse neurons [5]): 100 ± 410 µM | TC50 (µM) Relative MAP-2 intensity (primary mouse neurons [5]): >10 µM | Estimated TC10 (µM) Relative MAP-2 Intensity (primary mouse neurons [5]; concentration of 10% loss of MAP-2): >10 µM | 50% toxicity concentration (TC50) (primary mouse neurons [5]; mouse neurons, as stated in abstract): > 100 µM | neurotoxicity in mouse neurons (in words) (primary mouse neurons [5]; up to 10 µM): minimal neurotoxicity | acute toxicity (in words) (Balb/C male mice): no in vivo acute or subacute toxicity; also recorded: No visible signs of intoxication | aspartate aminotransferase activity versus control (in words) (Balb/C mice; 250 mg/kg group only): reduced aspartate aminotransferase activity | subacute toxicity (in words) (Balb/C mice; 25 and 250 mg/kg daily): no in vivo acute or subacute toxicity | half-life ([6]; male, Balb/C, plasma, po, 250 mg/kg): 7.7 ± 1.57 h | in vivo brain penetration (in words) ([6]; in vivo): good

Compound: Cc1cc(/C=C/C#N)cc(C)c1Nc1ccnc(Nc2ccc(C#N)cc2)n1 [RPV, rilpivirine]
EC50 (HIV-1 IIIB virus; [10]): 0.35 ± 0.03 nM | EC50 ([1]; read-out: A17 EC50 (nM)): 2.5 ± 1.9 nM | EC50 [2]: 0.16 ± 0.06 µM | estimated TC10 (primary mouse neurons [5]): 0.6 to 0.93 µM | calcium spiking frequency, acute phase (in words) (primary mouse neurons [7]): acute suppression | proposed plasma target concentration (protein binding-adjusted EC90) (HIV): 0.0121 µg/mL | EC90 (HIV; read-out: proposed plasma target concentration (protein binding-adjusted EC90)): 0.033 µM | concentration shown to inhibit hERG in vitro (hERG): 300 nM | recorded CSF concentrations [8]: up to 2.9 ng/ml and ≤ 7.9 nM

Compound: N#Cc1ccc2c(S(=O)(=O)n3nc(Nc4ccc(C#N)c(Cl)c4)nc3N)cccc2c1 [compound 11826116, 5-[[5-amino-3-(3-chloro-4-cyano-anilino)-1,2,4-triazol-1-yl]sulfonyl]naphthalene-2-carbonitrile]
EC50 (HIV-1 IIIB virus; [10]): 0.34 ± 0.04 nM | EC50 ([1]; read-out: A17 EC50 (nM)): 25 ± 6.6 nM

Compound: CO[P@](=O)(c1cc(C)cc(/C=C/C#N)c1)c1c(C(N)=O)[nH]c2ccc(Cl)cc12 [IDX899]
EC50 (HIV; aryl-phospho-indole): 0.001 µM

Compound: Cn1c(Cn2ccc(C(F)(F)F)c(Oc3cc(Cl)cc(C#N)c3)c2=O)n[nH]c1=O [Doravirine, doravirine]
IC50 (HIV-RT): 0.011 µM

Compound: Nc1nc(Nc2ccc(Cl)cc2)nn1S(=O)(=O)c1ccc2ccccc2c1 [compound 11626007, N^3-(4-chlorophenyl)-1-(2-naphthylsulfonyl)-1,2,4-triazole-3,5-diamine]
inhibition of A17 mutant (in words) ([1]; TZM-bl cells, early screening): No appreciable inhibition | toxicity in MTS assay (in words) (TZM-bl cells): No observable toxicity | EC50 [2]: 0.28 ± 0.1 µM | TC50 (µM) Relative MAP-2 Area (primary mouse neurons [5]): 34 ± 46 µM | TC50 (µM) Relative MAP-2 intensity (primary mouse neurons [5]): 23 ± 18 µM

calcium accumulation, delayed phase (in words) (primary mouse neurons [7]): pronounced increase | calcium spiking frequency, acute phase (in words) (primary mouse neurons [7]): acute suppression
Compound: O=C1Nc2ccc(Cl)cc2[C@@](C#CC2CC2)(C(F)(F)F)O1 [EFV, efavirenz]
estimated TC10 (primary mouse neurons [5]): 0.07 µM | plasma levels ([8]; human, in vivo): 3170 to 12670 nM

Compound: N#Cc1ccc(Nc2nc(N)n(S(=O)(=O)c3cccc4cc(C#N)ccc34)n2)cc1 [compound 11726152, 5-[[5-amino-3-(4-cyanoanilino)-1,2,4-triazol-1-yl]sulfonyl]naphthalene-2-carbonitrile]
EC50 (HIV-1 IIIB virus; [10]): 0.35 ± 0.05 nM | EC50 ([1]; read-out: A17 EC50 (nM)): 49 ± 7.8 nM | EC50 [2]: 0.7 ± 0.22 µM | TC50 (µM) Relative MAP-2 Area (primary mouse neurons [5]): 1.2 ± 0.6 µM | TC50 (µM) Relative MAP-2 intensity (primary mouse neurons [5]): 1.0 ± 0.5 µM | Safety Index (primary mouse neurons [5]; TC10/(100*EC50), relative MAP-2 area): 1.6

Compound: N#Cc1ccc(Nc2nc(N)n(S(=O)(=O)c3c(Cl)nc4sccn34)n2)cc1 [compound 11926331, 4-[[5-amino-1-(6-chloroimidazo[2,1-b]thiazol-5-yl)sulfonyl-1,2,4-triazol-3-yl]amino]-benzonitrile]
whole cell virus activity (in words) (HIV-1 IIIB virus; Table S1): excellent | RT activity (in words) ([2]; Table S1): excellent

Compound: N#Cc1ccc2c(S(=O)(=O)n3nc(Nc4ccc(C#N)c(C#N)c4)nc3N)cccc2c1 [compound 12126055, 4-[[5-amino-1-[(6-cyano-1-naphthyl)sulfonyl]-1,2,4-triazol-3-yl]amino]phthalonitrile]
EC50 (HIV-1 IIIB virus; [10]): 0.21 ± 0.01 nM | EC50 ([1]; read-out: A17 EC50 (nM)): 49 ± 9.5 nM | CC50 at 48 h [9]: 28 ± 66 µM | EC50 [2]: 0.35 ± 0.13 µM | TC50 (µM) Relative MAP-2 Area (primary mouse neurons [5]): 48 ± 86 µM | TC50 (µM) Relative MAP-2 intensity (primary mouse neurons [5]): 50 ± 140 µM
